The structures appear in SMILES notation. Several values for one entry are separate records, joined by “and”; a condition that tells them apart may be missing. Identical values can stand only once. Activity calls are given as the source filed them. No cut-off for these calls is given here.

The species named for assay [1] is Mus musculus. Nature of the assay: Percent protection of PAF-induced mortality in mice after 0.5 hr. It counts as functional. More on the design: concentration or dose not given beside the values. The method in brief: (§1)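 Duration study in male Swiss mice (22–26 g). Single 1 mg/kg iv dose of test compound at time 0. C18-PAF 100 µg/kg plus propranolol 1 mg/kg given iv via tail vein at the stated time after dosing, 10–40 mice per time point.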

Assay [2] is filed under the species Mus musculus. The assay is described as follows: Percent protection of PAF-induced mortality in mice after 3h. It counts as functional. Also noted: concentration or dose not given beside the values. In short, it runs like this: as §1
The species named for assay [3] is Mus musculus. Nature of the assay: Percent protection of PAF-induced mortality in mice after 24 hr. More on the design: concentration or dose not given beside the values. It counts as functional. In short, it runs like this: as §1
For assay [4], the species on record is Mus musculus. The assay is described as follows: Percent protection of PAF-induced mortality in mice after 5 hr. Also noted: concentration or dose not given beside the values. It counts as functional. In short, it runs like this: as §1
For assay [5], the species on record is Mus musculus. The assay is described as follows: Percent protection of PAF-induced mortality in mice after 7 hr. The format is functional. More on the design: concentration or dose not given beside the values. In short, it runs like this: as §1
The nature of assay [6]: Dose required (i.v.) to reduce the lowering of arterial blood pressure caused by PAF in rats. The settings on record: Rattus norvegicus.
The species entered for assay [7] is Mus musculus. Nature of the assay: Percent protection of PAF-induced mortality in mice after 2 hr. The format is functional. More on the design: concentration or dose not given beside the values. In short, it runs like this:
as §1

Assay [8] concerns Mus musculus. The assay is described as follows: Compound was evaluated for the inhibition of PAF-induced mortality in mice, after intravenous administration of the drug. The following applies: read-out: ID50 (the source's name). It counts as functional.
Assay [9] is filed under the species Mus musculus. The assay is described as follows: Percent protection of PAF-induced mortality in mice after 17h. It counts as functional. Also noted: concentration or dose not given beside the values. The method in brief:
as §1

For assay [10], the species on record is Mus musculus. Nature of the assay: Percent protection of PAF-induced mortality in mice after 5h; NP means no protection. The format is functional, organism-based. In short, it runs like this:
(§2)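 Male Swiss mice (22–26 g) given compound as a single 1 mg/kg iv dose at time 0. At the stated time, C18-PAF 100 µg/kg plus propranolol 1 mg/kg injected into a lateral tail vein. […] 10–40 mice per time point.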

The species entered for assay [11] is Mus musculus. Nature of the assay: Percent protection of PAF-induced mortality in mice after 7h; NP means no protection. It counts as functional, organism-based. The method in brief:
as §2

`CCCCCCCCCCCCCCCCCCOC1CC(COC(=O)N(Cc2cccc[n+]2CC)C(C)=O)CO1.[Cl-]` (configuration not stated): the Protection worked out at 100% in the assay filed under Mus musculus [1]; 100% in the assay listed under Mus musculus [2]; 48% in the assay filed under Mus musculus [3]; 100% in the assay listed under Mus musculus [4]; 95% in the assay listed under Mus musculus [5]; 100% in the assay listed under Mus musculus [7]. The same compound returned a Protection in the assay filed under Mus musculus [9] of 81%. Also, the ID50 in assay [6] is 0.026 mg/kg and 0.025 mg/kg. In addition, the ED50 in the assay on Mus musculus [8] was 0.023 mg/kg.
As for `CC[n+]1ccccc1CN(C(C)=O)C(=O)OCC1COC(OCCCCCCOCc2ccc(-c3ccccc3)cc2)C1` (configuration not stated), in [6], the ID50 came out at 0.012 mg/kg.
For the compound `CC[n+]1ccccc1CN(C(C)=O)C(=O)OCC1COC(OCCCCCCOCCCCCc2ccccc2)C1.[I-]` (configuration not stated), the Protection in the assay filed under Mus musculus [1] came to 100%; in the assay filed under Mus musculus [2], 100%; in the assay filed under Mus musculus [3], 38%; in the assay listed under Mus musculus [4], 89%; in the assay listed under Mus musculus [5] it was 80%; in the assay filed under Mus musculus [7], 100%. Moreover, the Protection in the assay filed under Mus musculus [9] came out at 38%. Also, in [6], the ID50 turned out to be 0.021 mg/kg. For the same compound, the ED50 in the assay on Mus musculus [8] came to 0.0083 mg/kg.
In the case of `CCOC1CC(COC(=O)N(Cc2cccc[n+]2CC)C(C)=O)CO1` (configuration not stated), in [6], the ID50 worked out at 2.3 mg/kg.
On to `CCCCCCCCCCCCCCCCCCOCC1CC(COC(=O)N(Cc2cccc[n+]2CC)C(C)=O)CO1.[Cl-]` (configuration not stated), for which the Protection in the assay listed under Mus musculus [2] is given as 100%; in the assay filed under Mus musculus [3], 33%; in the assay listed under Mus musculus [4], 100%; in the assay filed under Mus musculus [5], 100%; in the assay listed under Mus musculus [9] it was 44%. This compound registered an ID50 in [6] of 0.011 mg/kg. In addition, the ED50 in the assay on Mus musculus [8] is 0.026 mg/kg.
Consider `CC[n+]1ccccc1CN(C(C)=O)C(=O)OCC1COC(OCCCCCCOCCCc2ccccc2)C1.[I-]` (configuration not stated), for which the Protection in the assay listed under Mus musculus [2] is 50%; in the assay filed under Mus musculus [7], 100%. In the assay filed under Mus musculus [10], the Protection result was “inactive”. In addition, the ID50 in [6] is 0.06 mg/kg. Besides, the ED50 with Mus musculus [8] came to 0.073 mg/kg.
On to `CCCCCCCCCCCCCCCCCCOC1C[C@H](COC(=O)N(Cc2cccc[n+]2CC)C(C)=O)CO1.[I-]` (some centres not stated), for which the Protection in the assay listed under Mus musculus [3] is listed as 60%; in the assay filed under Mus musculus [4] it was 100%; in the assay listed under Mus musculus [5], 100%; in the assay filed under Mus musculus [9] it was 93%. For the same compound, the ID50 in assay [6] turned out to be 0.031 mg/kg. For the same compound, the ED50 with Mus musculus [8] came to 0.012 mg/kg.
Consider `CCCCCCCCCCCCCCCCOC1CC(COC(=O)N(Cc2cccc[n+]2CC)C(C)=O)CO1.[I-]` (configuration not stated), for which the Protection in the assay filed under Mus musculus [1] was 100%; in the assay listed under Mus musculus [2] it was 88%; in the assay filed under Mus musculus [3], 44%; in the assay filed under Mus musculus [4], 61%; in the assay filed under Mus musculus [5], 64%; in the assay filed under Mus musculus [7], 100%. The Protection in the assay listed under Mus musculus [9] was 65%. In addition, the ID50 in assay [6] came to 0.01 mg/kg. Besides, in the assay with Mus musculus [8], the ED50 was 0.024 mg/kg.
As to `CCCCCCCCCCOCCCCCCOC1CC(COC(=O)N(Cc2cccc[n+]2CC)C(C)=O)CO1.[I-]` (configuration not stated), the Protection in the assay filed under Mus musculus [1] was 100%; in the assay filed under Mus musculus [2] it was 100%; in the assay filed under Mus musculus [3], 51%; in the assay filed under Mus musculus [4], 100%; in the assay listed under Mus musculus [5], 88%; in the assay listed under Mus musculus [7], 100%. Also, the Protection in the assay listed under Mus musculus [9] is listed as 40%. Moreover, the ID50 in assay [6] was determined as 0.004 mg/kg. Also, the ED50 in the assay with Mus musculus [8] was determined as 0.0064 mg/kg.
Consider `CCCCCCCCCCCCCCCCCC1CC(COC(=O)N(Cc2cccc[n+]2CC)C(C)=O)CO1.[I-]` (configuration not stated), for which the Protection in the assay filed under Mus musculus [1] is listed as 100%; in the assay filed under Mus musculus [2] it was 16%; in the assay listed under Mus musculus [7], 16%. The Protection entry in the assay listed under Mus musculus [10] was “inactive”. For the same compound, the ID50 in [6] is 0.05 mg/kg. The ED50 in the assay on Mus musculus [8] came to 0.36 mg/kg.
Regarding `C=CCCCCCCOCCCCCCOC1CC(COC(=O)N(Cc2cccc[n+]2CC)C(C)=O)CO1.[I-]` (configuration not stated), the Protection in the assay listed under Mus musculus [2] was found to be 88%; in the assay listed under Mus musculus [4] it was 63%; in the assay listed under Mus musculus [5] it was 40%; in the assay filed under Mus musculus [7], 100%; in the assay filed under Mus musculus [9], 20%. In assay [6], this compound registered an ID50 of 0.063 mg/kg. Further, the ED50 with Mus musculus [8] worked out at 0.024 mg/kg.
As for `CCCCCCCCCCCCCCCCOCC1CC(COC(=O)N(Cc2cccc[n+]2CC)C(C)=O)CO1.[Cl-]` (configuration not stated), the Protection in the assay listed under Mus musculus [2] is 75%; in the assay filed under Mus musculus [3], 17%; in the assay listed under Mus musculus [4] it was 54%; in the assay filed under Mus musculus [5], 65%; in the assay filed under Mus musculus [7], 100%; in the assay listed under Mus musculus [9] it was 44%. In assay [6], this compound yielded an ID50 of 0.027 mg/kg. The ED50 with Mus musculus [8] came out at 0.031 mg/kg.
With `CC[n+]1ccccc1CN(C(C)=O)C(=O)OCC1COC(OCCC(c2ccccc2)c2ccccc2)C1` (configuration not stated), the ID50 in [6] was 0.11 mg/kg.
On to `CCCCCCCCCCCCCCCCCCNC(=O)OCC(COC(=O)N(Cc1cccc[n+]1CC)C(C)=O)OC.[Cl-]` (configuration not stated) [CV-6209], for which the Protection in the assay listed under Mus musculus [1] was determined as 100%; in the assay listed under Mus musculus [2] it was 100%; in the assay filed under Mus musculus [3], 48%; in the assay listed under Mus musculus [4], 100%; in the assay listed under Mus musculus [5], 100%; in the assay listed under Mus musculus [7], 100%. The Protection in the assay filed under Mus musculus [9] is recorded as 95%. For the same compound, in [6], the ID50 stood at 0.0078 mg/kg. The ED50 in the assay on Mus musculus [8] came out at 0.022 mg/kg.
For the compound `CCCCCCCCCCCCCCCCCCCCOC1CC(COC(=O)N(Cc2cccc[n+]2CC)C(C)=O)CO1` (configuration not stated), the ID50 in [6] was found to be 0.048 mg/kg.
Turning to `CC[n+]1ccccc1CN(C(C)=O)C(=O)OCC1COC(OCCC(C)C)C1` (configuration not stated), in assay [6], the ID50 turned out to be 0.21 mg/kg.
As for `CC[n+]1ccccc1CN(C(C)=O)C(=O)OCC1COC(OCCCCCCCCCCCCCCCCOC)C1.[I-]` (configuration not stated), the Protection is on record as 100% in the assay filed under Mus musculus [1], 66% in the assay filed under Mus musculus [2], 59% in the assay filed under Mus musculus [4] and 100% in the assay filed under Mus musculus [7]. Moreover, the Protection entry in the assay filed under Mus musculus [11] was “inactive”. This compound also had an ID50 in assay [6] of 0.04 mg/kg. The ED50 with Mus musculus [8] was found to be 0.0076 mg/kg.
On to `CCCCCCCCCCCCCCCCCCO[C@@H]1C[C@H](COC(=O)N(Cc2cccc[n+]2CC)C(C)=O)CO1.[I-]`, for which the Protection is on record as 38% in the assay filed under Mus musculus [3], 100% in the assay listed under Mus musculus [5] and 67% in the assay filed under Mus musculus [9]. The same compound registered an ID50 in assay [6] of 0.066 mg/kg. For the same compound, the ED50 in the assay on Mus musculus [8] was 0.03 mg/kg.
`CC[n+]1ccccc1CN(C(C)=O)C(=O)OCC1COC(OCCCc2ccccc2)C1` (configuration not stated) registered an ID50 in assay [6] of 0.12 mg/kg.
